Experimental data taken from ChEMBL document CHEMBL4118199 (J Med Chem, 2018).

Key:
[1] = Stability in pH 6.5 PBS buffer at 1 mM after 12 hrs by HPLC analysis; assay type: physicochemical; settings: read-out: Stability
Method in brief: (§1)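 Compound in DMSO added to 1x PBS adjusted with HCl/NaOH to pH 6.5, 7.4 or 8.0, giving about 1 mM final. Sulfonyl fluoride hydrolysis followed by analytical HPLC over 12 h. Peak measured right after buffer addition set as 0 h reference. Reported as residual % of intact R-SO2F.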

[2] = Stability in pH 7.4 PBS buffer at 1 mM after 1 hr by HPLC analysis; assay type: physicochemical; settings: read-out: Stability; method in brief: as §1
[3] = Stability in pH 7.4 PBS buffer at 1 mM after 6 hrs by HPLC analysis; assay type: physicochemical; settings: read-out: Stability; method in brief: as §1
[4] = Stability in pH 8 PBS buffer at 1 mM after 2 hrs by HPLC analysis; assay type: physicochemical; settings: read-out: Stability; method in brief: as §1
[5] = target: T1, Proteasome Macropain subunit MB1 (Homo sapiens, UniProt P28074); assay: Inhibition of human 20S constitutive proteasome beta-5 using Suc-LLVY-AMC as substrate after 60 mins by fluorescence assay
T1 sequence (P28074 whole entry): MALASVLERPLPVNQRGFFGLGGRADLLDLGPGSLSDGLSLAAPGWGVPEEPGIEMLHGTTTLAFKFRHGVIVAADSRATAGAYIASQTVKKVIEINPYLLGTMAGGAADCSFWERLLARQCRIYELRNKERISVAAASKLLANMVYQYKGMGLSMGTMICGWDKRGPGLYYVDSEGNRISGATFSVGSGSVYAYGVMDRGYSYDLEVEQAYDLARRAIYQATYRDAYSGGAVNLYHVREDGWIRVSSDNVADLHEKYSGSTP
Method in brief: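 Inhibitors preincubated 60 min at ambient temperature with shaking, final concentrations 0.1 nM–400 µM. Fluorogenic substrate at final 100 µM. Duplicates, three repetitions. IC50 obtained from a Hill-equation fit of % residual activity against log concentration.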

Homo sapiens [6] = species on record: Homo sapiens; assay: Selectivity ratio of IC50 for human 20S constitutive proteasome beta-5 to IC50 for human 20S constitutive proteasome beta-2
[7] = target: T2, Proteasome subunit beta type-10 (Homo sapiens, UniProt P40306); assay: Inhibition of human 20S immunoproteasome beta-2 using Bz-VGR-AMC as substrate after 60 mins by fluorescence assay
T2 sequence (P40306 whole entry): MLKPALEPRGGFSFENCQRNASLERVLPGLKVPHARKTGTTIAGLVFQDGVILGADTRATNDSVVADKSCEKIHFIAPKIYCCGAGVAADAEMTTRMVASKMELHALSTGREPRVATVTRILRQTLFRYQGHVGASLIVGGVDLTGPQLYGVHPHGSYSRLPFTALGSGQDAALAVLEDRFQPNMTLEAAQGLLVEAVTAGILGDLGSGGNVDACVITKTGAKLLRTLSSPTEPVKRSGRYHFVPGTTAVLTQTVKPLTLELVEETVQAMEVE
Method in brief: (§2)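 Purified 20S proteasome (final 2.5 nM) in kit assay buffer. Inhibitors preincubated 60 min at ambient temperature with shaking, final concentrations 0.1 nM–400 µM. Fluorogenic substrate at final 100 µM. Fluorescence (ex 360 nm, em 460 nm) read kinetically for 2 h at 25 °C. Duplicates, three repetitions. IC50 obtained from a Hill-equation fit of % residual activity against log concentration.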

[8] = target: T3, Proteasome subunit beta type-8 (Homo sapiens, UniProt P28062); assay: Inhibition of human 20S immunoproteasome beta-5 using Suc-LLVY-AMC as substrate after 60 mins by fluorescence assay; method in brief: as §2
T3 sequence (P28062 whole entry): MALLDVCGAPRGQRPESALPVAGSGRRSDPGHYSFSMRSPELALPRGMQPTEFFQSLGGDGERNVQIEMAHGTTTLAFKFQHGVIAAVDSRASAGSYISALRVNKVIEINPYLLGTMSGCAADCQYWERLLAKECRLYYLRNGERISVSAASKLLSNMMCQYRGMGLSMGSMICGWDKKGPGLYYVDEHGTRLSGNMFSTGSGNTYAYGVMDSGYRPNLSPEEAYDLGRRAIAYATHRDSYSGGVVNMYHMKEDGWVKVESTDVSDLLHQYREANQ

Homo sapiens [9] = species on record: Homo sapiens; assay: Selectivity ratio of IC50 for human 20S immunoproteasome beta-5 to IC50 for human 20S immunoproteasome beta-2

Compound | remaining at 12 h, 1000 µM [1] [%] | remaining at 1 h, 1000 µM [2] [%] | remaining at 6 h, 1000 µM [3] [%] | remaining at 2 h, 1000 µM [4] [%] | IC50 [5] [µM] | Ratio IC50 (Homo sapiens [6]) | IC50 [7] [µM] | IC50 [8] [µM] | Ratio IC50 (Homo sapiens [9])
CC(C)C[C@H](NC(=O)[C@H](Cc1ccccc1)N=[N+]=[N-])C(=O)N[C@@H](CC(C)C)C(=O)N[C@@H](Cc1ccc(N)cc1)CS(=O)(=O)F | 75 | 90 | ≥ 50 | 50 |  |  |  |  | 
CC(C)C[C@H](NC(=O)[C@H](CC(C)C)NC(=O)[C@@H](N)Cc1ccccc1)C(=O)N[C@@H](CCCCN)CS(=O)(=O)F | 75 | 90 | ≥ 50 | 50 | > 100 | > 1000 | 0.3 | > 100 | > 1000
CC(C)C[C@H](NC(=O)[C@H](CC(C)C)NC(=O)[C@H](Cc1ccccc1)NC(=O)OC(C)(C)C)C(=O)N[C@@H](CCCNC(=N)N)CS(=O)(=O)F | 75 | 90 | ≥ 50 | 50 | 27.8 | 40 |  |  | 
CC(C)C[C@H](NC(=O)[C@H](CC(C)C)NC(=O)[C@@H](N)Cc1ccccc1)C(=O)N[C@@H](Cc1ccc(N)cc1)CS(=O)(=O)F | 75 | 90 | ≥ 50 | 50 | 0.95 | 4.3 | 0.2 | 0.45 | 2.3
CC(=O)N[C@@H](Cc1ccccc1)C(=O)N[C@@H](CC(C)C)C(=O)N[C@@H](CC(C)C)C(=O)N[C@@H](CCCCN)CS(=O)(=O)F | 75 | 90 | ≥ 50 | 50 | > 100 | 300 |  |  | 
CC(C)C[C@H](NC(=O)[C@H](Cc1ccccc1)N=[N+]=[N-])C(=O)N[C@@H](CC(C)C)C(=O)N[C@@H](Cc1ccc(CN)cc1)CS(=O)(=O)F | 75 | 90 | ≥ 50 | 50 | 8.9 | 66 | 0.13 | 3.1 | 24
CC(C)C[C@H](NC(=O)[C@H](Cc1ccccc1)N=[N+]=[N-])C(=O)N[C@@H](CC(C)C)C(=O)N[C@@H](CCCNC(=N)N)CS(=O)(=O)F | 75 | 90 | ≥ 50 | 50 | 39 | 110 |  |  | 
CC(=O)N[C@@H](Cc1ccccc1)C(=O)N[C@@H](CC(C)C)C(=O)N[C@@H](CC(C)C)C(=O)N[C@@H](Cc1ccc(CN)cc1)CS(=O)(=O)F | 75 | 90 | ≥ 50 | 50 | 18 | 150 | 0.395 | 17.2 | 44
CC(C)C[C@H](NC(=O)[C@H](CC(C)C)NC(=O)[C@@H](N)Cc1ccccc1)C(=O)N[C@@H](CCCNC(=N)N)CS(=O)(=O)F | 75 | 90 | ≥ 50 | 50 | 140 | 560 | 0.21 | > 100 | > 1000
CC(C)C[C@H](NC(=O)[C@H](Cc1ccccc1)N=[N+]=[N-])C(=O)N[C@@H](CC(C)C)C(=O)N[C@@H](CCCCN)CS(=O)(=O)F | 75 | 90 | ≥ 50 | 50 | 67 | 96 |  |  | 
CC(C)C[C@H](NC(=O)[C@H](CC(C)C)NC(=O)[C@H](Cc1ccccc1)NC(=O)OCc1ccccc1)C(=O)N[C@@H](CCCNC(=N)N)CS(=O)(=O)F | 75 | 90 | ≥ 50 | 50 | 6.7 | 45 | 0.4 | 6.7 | 17
CC(C)C[C@H](NC(=O)[C@H](CC(C)C)NC(=O)[C@@H](N)Cc1ccccc1)C(=O)N[C@@H](Cc1ccc(CN)cc1)CS(=O)(=O)F | 75 | 90 | ≥ 50 | 50 | 125 | 900 | 0.36 | 137 | 380
CC(C)C[C@H](NC(=O)[C@H](Cc1ccccc1)N=[N+]=[N-])C(=O)N[C@@H](CC(C)C)C(=O)N[C@H](/C=C/S(C)(=O)=O)Cc1ccc(CN)cc1 |  |  |  |  |  |  | 0.0275 | 1.8 | 
CC(C)C[C@H](NC(=O)OCc1ccccc1)C(=O)N[C@@H](CC(C)C)C(=O)N[C@@H](CC(C)C)C(=O)N[C@@H](CCCNC(=N)N)CS(=O)(=O)F | 75 | 90 | ≥ 50 | 50 | 10 | 50 | 1.11 | 14 | 13
CC(=O)N[C@@H](Cc1ccccc1)C(=O)N[C@@H](CC(C)C)C(=O)N[C@@H](CC(C)C)C(=O)N[C@@H](Cc1ccc(N)cc1)CS(=O)(=O)F | 75 | 90 | ≥ 50 | 50 | 0.21 | 0.1 |  |  | 
CC(=O)N[C@@H](Cc1ccccc1)C(=O)N[C@@H](CC(C)C)C(=O)N[C@@H](CC(C)C)C(=O)N[C@@H](CCCNC(=N)N)CS(=O)(=O)F | 75 | 90 | ≥ 50 | 50 | 69 | 70 |  |  | 
